Assay results pooled from the literature.
Protocols differ between the studies behind these lines. Converted amounts (≈) assume the structure as drawn.
Organism: Mycobacterium tuberculosis
Effect on: microbial growth

With `NCC[C@H](O)C(=O)N[C@@H]1C[C@H](N)[C@@H](O[C@H]2O[C@H](CN)[C@@H](O)[C@H](O)[C@H]2O)[C@H](O)[C@H]1O[C@H]1O[C@H](CO)[C@@H](O)[C@H](N)[C@H]1O` the MIC50 was 0.25 µg/mL (≈ 0.427 µM).
`CCc1cc(=O)c2c(OCC(O)CN3CCC(C)CC3)c3ccoc3c(OC)c2o1` (centres unmarked) has an MIC of 32 µg/mL (resazurin; 21 days).
The IC50 of `CCCCCCC#Cc1cncc(-c2nnc(SCc3ccc(Cl)cc3)n2CCO)c1` is reported as 49 µM (resazurin; ERDMAN).
With `CO[C@H]1/C=C/O[C@@]2(C)Oc3c(C)c(O)c4c(O)c(c(/C=N/N5CCN(C)CC5)c(O)c4c3C2=O)NC(=O)/C(C)=C\C=C\[C@H](C)[C@H](O)[C@@H](C)[C@@H](O)[C@@H](C)[C@H](OC(C)=O)[C@@H]1C` the MIC90 was 0.12 µg/mL (H37RV).
For `Cc1ccc(CCNc2cc(-c3nccs3)nc3nncn23)cc1`, the MIC was 32 µM (H37RV).
For `CCC(NC(=O)c1sc2nc(-c3ccc(OC)cc3)cc(C(F)(F)F)c2c1N)c1ccccc1` (centres unmarked), the IC50 was 0.55 µM (H37RV).
With `CCCCCCC#Cc1cncc(-c2nnc(SCc3ccc([N+](=O)[O-])o3)n2CCO)c1` the IC50 was 1.3 µM (resazurin; ERDMAN).
`COC(=O)OCc1cc2[nH]c(=S)n(Cc3cncnc3)c(=O)c2cc1Cl` gave an MIC90 of 1.84 µM (H37RV).
With `Cc1ccc(-c2cc(NCCc3ccc(C(F)(F)F)cc3)n3cnnc3n2)o1` the MIC was 0.37 µM (H37RV).
The MIC90 of `COC(=O)OCc1cc2[nH]c(=S)n(Cc3cccnc3)c(=O)c2cc1Cl` is reported as 3.42 µM (H37RV).
For `FC(F)(F)c1ccc(CCNc2cc(-c3cccs3)nc3nncn23)cc1`, the MIC was 0.31 µM (H37RV).
`COc1ccc(-c2cc(C(F)(F)F)c3c(N)c(C(=O)N4CC(F)(F)C4)sc3n2)cc1` gave an IC50 of > 50 µM (H37RV).
With `COc1ccc(CCNc2cc(-c3ccccn3)nc3cc(C4CC4)nn23)cc1` the MIC was 42 µM (H37RV).
The MIC90 of `O=C(OCc1cc2[nH]c(=S)n(Cc3cncnc3)c(=O)c2cc1Cl)Oc1ccccc1` is reported as 1.94 µM (H37RV).
The MIC of `CC[C@@H](CO)NCCN[C@@H](CC)CO` is reported as 0.25 µg/mL (resazurin; H37RV; 21 days).
The IC50 of `CC(=O)c1cc(-c2ccoc2)ccc1OCCc1cccc(F)c1` is reported as 0.26 µM.
`COc1ccc(-c2cc(C(F)(F)F)c3c(N)c(C(=O)N4CCCC4(C)C)sc3n2)cc1` has an IC50 of > 100 µM (H37RV).
For `COc1c(N2C[C@@H]3CCCN[C@@H]3C2)c(F)cc2c(=O)c(C(=O)O)cn(C3CC3)c12`, the MIC was 0.125 µg/mL (H37RV).
`c1ccc(-c2cc(NCCC34CC5CC(CC(C5)C3)C4)n3cnnc3n2)nc1` has an MIC of 11 µM (H37RV).
`Cc1cccc(NC(=O)c2sc3nc(-c4ccco4)cc(C(F)(F)F)c3c2N)c1C` has an IC50 of > 100 µM (H37RV).
With `CCCCCCC#Cc1cncc(-c2nnc(SCc3ccc([N+](=O)[O-])cc3)n2CCCN)c1` the IC50 was 20 µM (resazurin; ERDMAN).
For `O=c1c2cc(Cl)c(CO)cc2[nH]c(=S)n1Cc1cncc(-c2nnn[nH]2)c1`, the MIC90 was 59.2 µM (H37RV).
`CCc1cc(=O)c2c(OCC(O)CN3CCCCC3)c3ccoc3c(OC)c2o1` (centres unmarked) has an MIC of 64 µg/mL (resazurin; H37RV; 21 days).
For `Cc1ccc(CCNc2cc(-c3ccc(C)o3)nc3nncn23)cc1`, the MIC was 0.36 µM (H37RV).
`CCc1cc(=O)c2c(OCC(O)CN3CCOCC3)c3ccoc3c(OC)c2o1` (centres unmarked) has an MIC of 256 µg/mL (resazurin; H37RV; 21 days).
`CCCCCCC#Cc1cncc(-c2nnc(SCc3cc([N+](=O)[O-])cc([N+](=O)[O-])c3)n2CCOC2OC(CN)C(O)C2O)c1` (centres unmarked) has an IC50 of 18 µM (resazurin; ERDMAN).
`Cc1ccc(-c2cc(NCCc3ccc(OC(F)(F)F)cc3)n3cnnc3n2)o1` gave an MIC of 0.46 µM (H37RV).
With `CCCCCCC#Cc1cncc(-c2nnc(SCc3cc(C(F)(F)F)cc(C(F)(F)F)c3)n2CCCN)c1` the IC50 was 3.1 µM (resazurin; ERDMAN).
`O=c1c2cc(Cl)cnc2[nH]c(=S)n1Cc1cccnc1` has an MIC90 of > 100 µM (H37RV).
For `NNC(=O)c1ccncc1`, the MIC90 was 0.34 µM (H37RA).
`CCc1cc(=O)c2c(OCC(O)CNC(C)C)c3ccoc3c(OC)c2o1` (centres unmarked) has an MIC of 16 µg/mL (resazurin; 21 days).
With `C[C@H](N)C(=O)OCc1cc2[nH]c(=S)n(Cc3cncnc3)c(=O)c2cc1Cl` the MIC90 was 4.22 µM (H37RV).
`CCCCCCC#Cc1cncc(-c2nnc(SCc3cc([N+](=O)[O-])cc([N+](=O)[O-])c3)n2C2CCNCC2)c1` has an IC50 of 2.6 µM (resazurin; ERDMAN).
`CCN(CC)C(=O)c1sc2ncccc2c1N` gave an IC50 of > 100 µM (H37RV).
`Clc1ccc(CCNc2cc(C3CCCO3)nc3nncn23)cc1` (centres unmarked) gave an MIC of 73 µM (H37RV).
The IC50 of `CCCCCCC#Cc1cncc(-c2nnc(SCc3cc(=O)[nH]c4ccccc34)n2C)c1` is reported as > 200 µM (resazurin; ERDMAN).
`Nc1c(C(=O)NCc2ccccc2)sc2nc(-c3ccccc3)ccc12` has an IC50 of 42 µM (H37RV).
`CN(C)Cc1cc2[nH]c(=S)n(Cc3cccnc3)c(=O)c2cc1Cl` gave an MIC90 of > 100 µM (H37RV).
The IC50 of `CC(C)(O)c1ccc(OCCc2cccc(F)c2)c(C(N)=O)c1` is reported as 2.7 µM.
`O=c1c2cc(Cl)c(CF)cc2[nH]c(=S)n1Cc1cccnc1` has an MIC90 of 6.72 µM (H37RV).
`Cc1cccc(NC(=O)c2sc3nc(-c4cccs4)cc(C(F)(F)F)c3c2N)c1C` has an IC50 of > 100 µM (H37RV).
For `CCCCCCC#Cc1cncc(-c2nnc(SCc3ccc([N+](=O)[O-])o3)n2CCCN)c1`, the IC50 was 12 µM (resazurin; ERDMAN).
For `COc1ccc(-c2cc(C(F)(F)F)c3c(N)c(C(=O)N4CCC4)sc3n2)cc1`, the IC50 was > 100 µM (H37RV).
`NNC(=O)c1ccncc1` has an MIC90 of 0.81 µg/mL (H37RV).
